Source: ChEMBL document CHEMBL5223176, “Design, synthesis, docking, and biochemical characterization of non-nucleoside SARS-CoV-2 RdRp inhibitors” (Bioorg Med Chem, 2023)
Calls of active or inactive are those of the source. The rule behind the calls is not given here.

Tests used:
[1] = Kinetic solubility of the compound in pH 7.4 PBS incubated for 24 hrs by UPLC/MS analysis; assay type: physicochemical; conditions: buffer, pH 7.4, 24 h
[2] = Metabolic stability in mouse plasma assessed as half life measured upto 120 mins by LC-MS/MS analysis; assay type: ADME, cell-free
Summary of the method: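 Compound at 2 µM final incubated at 37 °C for up to 2 h in mouse plasma with 5 % DMSO; sampled at 0, 5, 15, 30, 60, 120 min into cold acetonitrile with internal standard, centrifuged, supernatant diluted 1:1 with water and quantified by LC-MS/MS.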

[3] = Metabolic stability in mouse liver microsomes assessed as half life preincubated with microsomes for 15 mins followed by NADPH addition and measured upto 60 mins by LC-MS/MS analysis; assay type: ADME, Microsome; conditions: time < 75 min
Summary of the method: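 Compound at 4.6 µM final preincubated 15 min at 37 °C with mouse liver microsomes in 0.1 M Tris-HCl pH 7.4, then NADPH, G6P, G6PDH and MgCl2 added; sampled at 0, 5, 15, 30, 60 min into cold acetonitrile with internal standard. LC-MS/MS with positive ESI; percent remaining versus t = 0; half-life from one-phase decay non-linear regression.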

[4] = system: HEK293; assay: Cytotoxicity against HEK293 cells assessed as inhibition of cell growth at 100 uM incubated for 24 to 48 hrs by MTT assay; assay type: toxicity, cell-based; conditions: human, hek293, 100 µM, time 24-48 hrs
Summary of the method: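 HEK-293 cells grown in DMEM with 2 mM L-glutamine, 10 % heat-inactivated FBS, 1 % penicillin/streptomycin, 37 °C, 5 % CO2; seeded 10,000 cells/well, treated 24 h after seeding for 24 or 48 h, vehicle DMSO 0.5 % final. MTT 0.5 mg/ml for 2 h, formazan dissolved in ethanol, absorbance 570 nm (ref 650 nm); 8 serial dilutions in triplicate, three independent experiments, mean ± SD.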

[5] = molecular target: Replicase polyprotein 1ab (Severe acute respiratory syndrome coronavirus 2) (UniProt P0DTD1); assay: (§1) Inhibition of SARS-CoV-2 RdRp using ATP substrate preincubated with compound for 30 mins followed by substrate addition and measured after 30 mins by Alphascreen microplate reader analysis; conditions: time 60.0 min
[6] = molecular target: Replicase polyprotein 1ab (Severe acute respiratory syndrome coronavirus 2, UniProt P0DTD1); assay: as §1
[7] = system: SARS-CoV-2; assay: Antiviral activity against SARS-CoV-2 human/Czech Republic/951/2020 infected in African green monkey Vero cells pretreated […] followed by viral infection and measured after 48 hrs by viral titer reduction assay; assay type: functional, organism-based; conditions: Severe acute respiratory syndrome coronavirus 2, human/Czech Republic/951/2020, Vero

| SMILES | Kinetic_solubility [1] [µM] | half-life [2] [h] | half-life [3] [h] | other results |
| --- | --- | --- | --- | --- |
| CCCCOc1c(-c2ccc(O)c(O)c2)oc2cc(O)cc(O)c2c1=O | 156 | > 1 | > 2 | Activity [4]: Non-Toxic |
| O=c1cc(C(CCCC(F)(F)F)c2ccc(O)c(O)c2)oc2cccc(O)c12 (stereo not drawn) |  |  |  | inhibition [5]: inactive |
| Cc1c(-c2ccc(O)c(O)c2)oc2cc(O)cc(O)c2c1=O | 32 |  |  |  |
| O=c1cc(Cc2ccc(O)c(O)c2)oc2cccc(O)c12 | 63 | > 1 | > 2 |  |
| CCCc1c(-c2ccc(O)c(O)c2)oc2cc(O)cc(O)c2c1=O | 13 |  |  |  |
| O=C(Oc1ccc(O)c(O)c1)c1cc(=O)c2c(O)cccc2o1 | < 1 |  |  |  |
| O=c1cc(CCc2ccc(O)c(O)c2)oc2cccc(O)c12 | 67 | > 1 | > 2 |  |
| O=c1cc(-c2ccc(O)c(O)c2)oc2cc(O)cc(O)c12 [LUTEOLIN] |  | > 1 | > 2 |  |
| O=C(Nc1ccc(O)c(O)c1)c1cc(=O)c2c(O)cccc2o1 | 65 | 1 | 1.38 |  |
| O=c1cc(/C=C/c2ccc(O)c(O)c2)oc2cccc(O)c12 | < 1 |  |  |  |
| O=c1c(OCCCO)c(-c2ccc(O)c(O)c2)oc2cc(O)cc(O)c12 |  | 1 | 1.5 | Activity [4]: Non-Toxic |
| CC(c1ccc(O)c(O)c1)c1cc(=O)c2c(O)cccc2o1 (stereo not drawn) | 165 | > 1 | > 2 | Activity [4]: Non-Toxic |
| O=c1c(OCCO)c(-c2ccc(O)c(O)c2)oc2cc(O)cc(O)c12 | 167 | > 1 | > 2 | Activity [4]: Non-Toxic |
| CCCCC(c1ccc(O)c(O)c1)c1cc(=O)c2c(O)cccc2o1 (stereo not drawn) |  |  |  | IC50 [6]: > 100 µM |
| O=c1c(O)c(-c2ccc(O)c(O)c2)oc2cc(O)cc(O)c12 [QUERCETIN] |  | > 1 | 0.117 |  |
| O=C(NCCNC(=S)Nc1ccc(O)c(O)c1)c1cc(=O)c2c(O)cccc2o1 | < 1 |  |  |  |
| CCCCc1c(-c2ccc(O)c(O)c2)oc2cc(O)cc(O)c2c1=O | < 1 |  |  | IC50 [6]: 6 µM |
| O=C(N[C@@H](Cc1ccc(O)cc1)C(=O)O)c1cc(-c2ccccc2)c(=O)n2c1sc1ccc(OC3CCCCC3)cc12 |  |  |  | EC50 [7]: 0.65 µM |
